The nature of assay [1]: Her2 expression decrease, cell viability multiplex – SKBR3 breast tumor cells, AlphaScreen, ATP viability, primary screen (AID 461).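 As to Her2 level: lower value means less Her2 protein in the cells.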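 As to viability: percent of carrier control wells set as 100% viability.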 Conditions: SKBR3 Her2 protein level, 18-24 h, measured here: SKBR3 viability, ATP luminescence, at 10 µM.
Assay [2] deals with Receptor tyrosine-protein kinase erbB-2 (Homo sapiens) (UniProt P04626). The assay is described as above. The note with it: 18-24 h, at 10 µM, stronger effect = lower value.
A short description of assay [3]: reduced viability of SK-BR-3 breast cancer cells – cell-based, 24 h, human, pilot screen (AID 572;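 active = viability at or below 10% of carrier control in both of two separate runs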;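 also: compound exposure lasted between 18 and 24 h rather than exactly 24 h; 100% = carrier-treated control wells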). The note with it: SK-BR-3 viability, CellTiter-Glo luminescence, at 10 µM, stronger effect = lower value. On the technique in general: ATP-based viability assays read luminescence as a measure of living cells.
Assay [4] in a line: HUVEC growth inhibition – cell-based, human, primary screen (AID 575;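 active = viability at or below 30% in both replicate assays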;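 also: 100% = median of untreated cell wells with 0.1% DMSO on each plate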). Conditions: HUVEC proliferation, CellTiter-Glo luminescence, 72 h; at 10 µM; stronger effect = lower value. The gist of the method: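 System: primary human umbilical vein endothelial cells; Quantity: 1250 endothelial cells in each well; Buffer or medium: supplemented EBM, 2% fetal bovine serum; Doses: one dose, 10 µM final, 0.1% DMSO; Incubation: 72 h compound incubation; Technique: ATP-based CellTiter-Glo luminescent read; Evaluation: percent of median DMSO-control luminescence; Controls: vehicle and MePR control wells.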

Assay [5] is described as follows: H69AR cell proliferation blockers – human, duplicate replicates, primary screen (AID 580;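 active = viability at or under a set limit in both replicates, limit being median viability minus 3 SD, cut at about 48% in these data, passing the limit was not always enough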;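 also: 100% = mean luminescence of untreated wells and 0% = no signal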). Conditions: H69AR lung tumor cells viability, ATP luminescence, 72 h; at 10 µM; stronger effect = lower value.
The nature of assay [6]: MRP1 drug-resistance reversers in H69AR cells – cell-based, doxorubicin co-treatment, pilot screen (AID 601;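 active = viability loss from added drug above about 55%, and viability with drug at most 40%, in both replicates, limit read from the data, passing the limit was not always enough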). Conditions: CellTiter-Glo, 72 h, at 10 µM; for differential viability (reversal): stronger effect = higher value.
Assay [7] can be described thus: yeast transport mutant growth inhibition pilot in 384-well plates, post-Golgi transport modulator project (AID 636; in the data active = inhibition above about 31%). Conditions: absorbance 615 nm, about 18 h, stronger effect = higher value.
The nature of assay [8]: growth suppression of yeast trafficking mutant, preliminary HTS, modulators of trafficking downstream of Golgi apparatus project, 1536-format plate, OD 615 nm (AID 637; in the data active = inhibition above about 30%). The note with it: yeast transport mutant growth, absorbance 615 nm, 18 h; stronger effect = higher value.
The mark [9] stands for this setting: H69AR cells + 2 uM doxorubicin, measured here: viability with 2 uM doxorubicin, stronger effect = lower value.
The mark [10] stands for this setting: H69AR cells, compound alone cytotoxicity.

Active and inactive are the calls of the source.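 The calls were made as follows, unless noted: active = Her2 level under about 52% in both replicate screens, with viability over 70% of control (limit read from the data); inconclusive = Her2 under the limit in one screen only, or viability under 70%; inactive = Her2 level above the set limit.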

14 compounds from PubChem BioAssay can be followed below.

Receptor tyrosine-protein kinase erbB-2 (Homo sapiens), sequence (P04626 whole entry, looked up): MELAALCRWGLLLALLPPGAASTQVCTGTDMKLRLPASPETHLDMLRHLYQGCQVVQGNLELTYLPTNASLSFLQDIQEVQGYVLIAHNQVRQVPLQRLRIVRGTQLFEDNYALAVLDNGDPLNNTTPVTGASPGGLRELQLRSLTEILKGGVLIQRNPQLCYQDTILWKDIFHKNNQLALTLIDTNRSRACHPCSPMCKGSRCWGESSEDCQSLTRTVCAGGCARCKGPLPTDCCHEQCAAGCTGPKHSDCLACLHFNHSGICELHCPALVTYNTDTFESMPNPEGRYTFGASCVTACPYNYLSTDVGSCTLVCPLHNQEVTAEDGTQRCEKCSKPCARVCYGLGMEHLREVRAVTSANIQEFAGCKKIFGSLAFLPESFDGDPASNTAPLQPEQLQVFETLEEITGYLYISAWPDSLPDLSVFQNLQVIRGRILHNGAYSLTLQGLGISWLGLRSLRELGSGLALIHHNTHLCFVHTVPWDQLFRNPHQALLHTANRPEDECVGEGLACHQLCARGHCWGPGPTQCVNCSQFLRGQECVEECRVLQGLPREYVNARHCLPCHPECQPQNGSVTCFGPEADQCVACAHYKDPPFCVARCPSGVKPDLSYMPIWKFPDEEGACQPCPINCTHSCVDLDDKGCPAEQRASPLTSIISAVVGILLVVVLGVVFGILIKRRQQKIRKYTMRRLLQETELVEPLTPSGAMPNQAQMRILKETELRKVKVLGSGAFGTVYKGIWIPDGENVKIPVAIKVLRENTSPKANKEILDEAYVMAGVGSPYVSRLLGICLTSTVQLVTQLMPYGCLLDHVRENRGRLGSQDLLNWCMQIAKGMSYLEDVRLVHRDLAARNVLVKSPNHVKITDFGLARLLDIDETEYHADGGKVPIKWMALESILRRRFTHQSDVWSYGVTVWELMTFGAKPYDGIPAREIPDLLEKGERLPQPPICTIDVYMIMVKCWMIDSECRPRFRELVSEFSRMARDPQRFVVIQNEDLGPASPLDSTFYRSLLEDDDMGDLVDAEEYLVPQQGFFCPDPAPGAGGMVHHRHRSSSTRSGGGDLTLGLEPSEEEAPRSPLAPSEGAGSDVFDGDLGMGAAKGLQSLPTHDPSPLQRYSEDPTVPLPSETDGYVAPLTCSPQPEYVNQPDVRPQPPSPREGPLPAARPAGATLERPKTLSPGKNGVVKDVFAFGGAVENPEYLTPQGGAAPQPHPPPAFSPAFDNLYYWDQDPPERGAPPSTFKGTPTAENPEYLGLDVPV

One may read the viability as a read-out of living cells in per cent, often relative to untreated cells. The term inhibition denotes the relative decrease from the control value, in per cent. In the case of `Cc1c(NS(=O)(=O)c2ccc3c(c2)c(=O)n(C)c(=O)n3C)c(=O)n(-c2ccccc2)n1C`, the viability in assay [1] is 99.5%; in assay [3], 99.5% (inactive); in assay [4], 77.8% (inactive); in assay [5], 95.7% (inactive); in assay [6] (setting [9]) it was 89.6%; in assay [6] (setting [10]), 95.7%. In assay [2], the Her2 level was 85.5% (inactive). Also, the differential viability (reversal) in assay [6] (H69AR cells + 2 uM doxorubicin) is 6.11% (inactive). The inhibition in assay [7] is -4.4% (inactive); in assay [8], 7.7% (inactive).
For `CCOC(=O)CSc1ncnc2c1cnn2-c1ccc(C)cc1`, the viability in assay [1] was 103%; in assay [3], 103% (inactive); in assay [4], 75% (inactive); in assay [5] it was 90.6% (inactive); in assay [6] (setting [9]), 91.4%; in assay [6] (setting [10]), 90.6%. Also, in assay [2], the Her2 level is 88.5% (inactive). For the same compound, the differential viability (reversal) in assay [6] (H69AR cells + 2 uM doxorubicin) is -0.755% (inactive). For the same compound, the inhibition is -6.4% (inactive) in assay [7] and 0.33% (inactive) in assay [8].
Turning to `Cc1cc(C)c2c(n1)nn1c(N3CCN(c4cccc(Cl)c4)CC3)cc(C)nc21`, the viability is 98.5% in assay [1]; 98.5% (inactive) in assay [3]; 61.8% (inactive) in assay [4]; 23.1% (active) in assay [5]; 16.7% in assay [6] (setting [9]); 23.1% in assay [6] (setting [10]). In assay [2], the Her2 level was 83.5% (inactive). Further, in assay [6] (H69AR cells + 2 uM doxorubicin), the differential viability (reversal) was 6.38% (inactive). The inhibition in assay [7] is -5.68% (inactive); in assay [8] it was 3.65% (inactive).
Turning to `O=S(=O)(c1ccccc1)c1nc(-c2cccs2)oc1NCC1CCCO1` (stereo not given), the viability in assay [1] was 84.5%; in assay [3] it was 84.5% (inactive); in assay [4] it was 87.9% (inactive); in assay [5] it was 99.7% (inactive); in assay [6] (setting [9]), 102%; in assay [6] (setting [10]), 99.7%. In addition, the Her2 level in assay [2] is 97% (inactive). Further, in assay [6] (H69AR cells + 2 uM doxorubicin), the differential viability (reversal) was -2.42% (inactive). The inhibition is 2.67% (inactive) in assay [7] and 10.7% (inactive) in assay [8].
For the compound `COC(=O)CCCCCNc1ccc(C(=O)OC)cc1N`, the viability was 107% in assay [1]; 107% (inactive) in assay [3]; 98.5% (inactive) in assay [4]; 91.5% (inactive) in assay [5]; 85.4% in assay [6] (setting [9]); 91.5% in assay [6] (setting [10]). Besides, the Her2 level in assay [2] is 86% (inactive). For the same compound, the differential viability (reversal) in assay [6] (H69AR cells + 2 uM doxorubicin) was 6.14% (inactive). Besides, the results for the inhibition in assay [7] and in assay [8] were -7.16% (inactive) and -6.5% (inactive), respectively.
For `C=CCc1cc(OC)ccc1OCC(O)CN1CCN(c2ccc(OC)cc2)CC1` (stereo not given), the viability in assay [1] was 82.5%; in assay [3], 82.5% (inactive); in assay [4] it was 89% (inactive); in assay [5], 99.6% (inactive); in assay [6] (setting [9]), 104%; in assay [6] (setting [10]) it was 99.6%. The Her2 level in assay [2] was 78% (inactive). The differential viability (reversal) in assay [6] (H69AR cells + 2 uM doxorubicin) is -4.29% (inactive). Besides, the figures for the inhibition in assay [7] and in assay [8] were 0.13% (inactive) and 8.57% (inactive), respectively.
With `Cc1cccc(-c2cc3nc(C)cc(NCCCN(C)C)n3n2)c1`, the viability is 91.5% in assay [1]; 91.5% (inactive) in assay [3]; 57.5% (inactive) in assay [4]; 82.8% (inactive) in assay [5]; 75.8% in assay [6] (setting [9]); 82.8% in assay [6] (setting [10]). The Her2 level in assay [2] is 87.5% (inactive). In addition, the differential viability (reversal) in assay [6] (H69AR cells + 2 uM doxorubicin) is 6.94% (inactive). The inhibition was -6.93% (inactive) in assay [7] and 1.97% (inactive) in assay [8].
On to `O=C(c1ccco1)N(Cc1cc2ccccc2[nH]c1=O)C1CCCCC1`, for which the viability in assay [1] was 98.5%; in assay [3], 98.5% (inactive); in assay [4], 91.7% (inactive); in assay [5], 95% (inactive); in assay [6] (setting [9]) it was 82.1%; in assay [6] (setting [10]) it was 95%. For the same compound, in assay [2], the Her2 level was 103% (inactive). Moreover, the differential viability (reversal) in assay [6] (H69AR cells + 2 uM doxorubicin) was 12.9% (inactive). Further, the results for the inhibition in assay [7] and in assay [8] were 0.39% (inactive) and -6.35% (inactive), respectively.
For the compound `COc1cccc(NC(=O)CN2CCN(c3ccccc3F)CC2)c1`, the viability is 90% in assay [1]; 90% (inactive) in assay [3]; 107% (inactive) in assay [4]; 94.9% (inactive) in assay [5]; 93.1% in assay [6] (setting [9]); 94.9% in assay [6] (setting [10]). For the same compound, in assay [2], the Her2 level was 88.5% (inactive). In addition, in assay [6] (H69AR cells + 2 uM doxorubicin), the differential viability (reversal) is 1.8% (inactive). Also, the results for the inhibition in assay [7] and in assay [8] were -4.4% (inactive) and 35.6% (active), respectively.
For the compound `Cc1nc(/N=C\N(C)C)sc1C(=O)Nc1ccccc1`, the viability was 93% in assay [1]; 93% (inactive) in assay [3]; 100% (inactive) in assay [4]; 96.2% (inactive) in assay [5]; 94.3% in assay [6] (setting [9]); 96.2% in assay [6] (setting [10]). Further, the Her2 level in assay [2] is 82% (inactive). The differential viability (reversal) in assay [6] (H69AR cells + 2 uM doxorubicin) is 1.87% (inactive). In addition, the results for the inhibition in assay [7] and in assay [8] were -5.81% (inactive) and -8% (inactive), respectively.
Consider `C/C(=N\O)C(=O)NCCCNCCCN(C)C`, for which the viability was 104% in assay [1]; 104% (inactive) in assay [3]; 117% (inactive) in assay [4]; 98.2% (inactive) in assay [5]; 102% in assay [6] (setting [9]); 98.2% in assay [6] (setting [10]). Moreover, in assay [2], the Her2 level is 94.5% (inactive). In assay [6] (H69AR cells + 2 uM doxorubicin), the differential viability (reversal) is -3.41% (inactive). Moreover, the values for the inhibition in assay [7] and in assay [8] were -6.16% (inactive) and 0.48% (inactive), respectively.
As for `CN1C(=O)CSc2ccc(NC(=O)N3CCN(c4ccccn4)CC3)cc21`, the viability in assay [1] is 102%; in assay [3], 102% (inactive); in assay [4], 58.2% (inactive); in assay [5] it was 91.3% (inactive); in assay [6] (setting [9]), 79.1%; in assay [6] (setting [10]), 91.3%. Moreover, the Her2 level in assay [2] was 88.5% (inactive). For the same compound, the differential viability (reversal) in assay [6] (H69AR cells + 2 uM doxorubicin) was 12.2% (inactive). Also, the values for the inhibition in assay [7] and in assay [8] were -0.4% (inactive) and 3.61% (inactive), respectively.
On to `Cc1ccc(NCc2nnc(SCC(=O)N3CCCCC3)n2CC2CCCO2)c(C)c1` (stereo not given), for which the viability in assay [1] was 94.5%; in assay [3] it was 94.5% (inactive); in assay [4] it was 106% (inactive); in assay [5], 88.7% (inactive); in assay [6] (setting [9]), 87%; in assay [6] (setting [10]) it was 88.7%. For the same compound, the Her2 level in assay [2] was 99% (inactive). The differential viability (reversal) in assay [6] (H69AR cells + 2 uM doxorubicin) was 1.68% (inactive). Also, the inhibition was -6.8% (inactive) in assay [7] and 1.13% (inactive) in assay [8].
As for `O=C1CC(N2CCC(C(=O)N3CCCCC3)CC2)C(=O)N1` (stereo not given), the viability in assay [1] was 110%; in assay [3], 110% (inactive); in assay [4] it was 94.4% (inactive); in assay [5], 96.9% (inactive); in assay [6] (setting [9]), 86.8%; in assay [6] (setting [10]) it was 96.9%. In addition, the Her2 level in assay [2] was 91.5% (inactive). Further, in assay [6] (H69AR cells + 2 uM doxorubicin), the differential viability (reversal) is 10% (inactive). Also, the inhibition was -2.63% (inactive) in assay [7] and 3.71% (inactive) in assay [8].
